Assay results reported in ChEMBL document CHEMBL1129566 (J Med Chem, 1996).
In brackets after ≈: the same amount, converted by molar mass.

Columns and labels:
Streptococcus pneumoniae [1] = test: Inhibitory concentration against purified PBP2x from Streptococcus pneumoniae; assay type: functional
In short: (§1)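 PBPs purified to homogeneity. IC50 measured by competition with fluorescent dansyl-penicillin or a coumarin analogue probe. Protein-bound fluorescence determined after TCA precipitation, filtration on glass fibre filters and drying, read on a fluorimeter.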

Streptococcus pneumoniae [2] = test: Inhibitory concentration against purified cephalosporin-resistant PBP2x.604 from Streptococcus pneumoniae; assay type: functional; in short: as §1
[3] = system: Staphylococcus epidermidis; test: Inhibitory concentration against purified beta-Lactam-resistant PBP2 from Staphylococcus epidermidis; assay type: functional; in short: as §1
Enterococcus durans = test: Inhibitory concentration against purified beta-Lactam resistant PBP5 from Enterococcus durans; assay type: functional; in short: as §1
Streptococcus pneumoniae [4] = test: Inhibitory concentration against purified cephalosporin-resistant PBP2x.505 from Streptococcus pneumoniae; assay type: functional; in short: as §1
Escherichia coli [5] = test: Inhibitory concentration against purified penicillin-binding protein(PBP) 1bgamma of Escherichia coli; assay type: functional
In short: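 PBP purified to homogeneity. IC50 from competition with dansyl-penicillin or a coumarin analogue; protein-bound fluorescence recovered by TCA precipitation and glass-fibre filtration, then read by fluorimetry after drying.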

[6] = target: Beta-lactamase TEM (Escherichia coli) (UniProt P62593); test: Rate of hydrolysis in 0.1 M sodium phosphate buffer at pH=7.0 by Beta lactamase (TEM-3)
Sequence of Beta-lactamase TEM (Escherichia coli) (P62593 whole entry): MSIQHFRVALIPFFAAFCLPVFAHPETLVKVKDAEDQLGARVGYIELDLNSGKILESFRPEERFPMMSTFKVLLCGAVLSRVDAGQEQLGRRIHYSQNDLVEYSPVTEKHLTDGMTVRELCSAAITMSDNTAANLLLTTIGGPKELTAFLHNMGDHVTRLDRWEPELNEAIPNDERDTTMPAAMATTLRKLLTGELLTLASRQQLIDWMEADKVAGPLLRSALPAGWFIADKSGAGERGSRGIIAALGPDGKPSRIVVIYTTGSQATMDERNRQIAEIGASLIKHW
In short: (§2)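 β-Lactamases purified to homogeneity; hydrolysis rate of the cephalosporin substrate measured in 0.1 M sodium phosphate buffer, pH 7.0, by standard methods.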

Staphylococcus aureus [7] = test: In vitro minimum inhibitory concentration required to produce antibacterial activity against Staphylococcus aureus 743 MRSA; assay type: functional
In short: (§3)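 Two-fold agar dilution on Mueller-Hinton agar. Overnight broth cultures diluted in fresh broth to […]; 10⁴ CFU/spot applied by inoculating apparatus onto plates with graded drug concentrations. Incubated 18 h at 37 °C; MIC taken as the lowest concentration giving complete growth inhibition.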

[8] = target: T1, Beta-lactamase SHV-1 (Escherichia coli) (UniProt P0AD63); test: Rate of hydrolysis in 0.1 M sodium phosphate buffer at pH=7.0 by Beta lactamase (SHV-4); in short: as §2
T1 sequence (whole entry): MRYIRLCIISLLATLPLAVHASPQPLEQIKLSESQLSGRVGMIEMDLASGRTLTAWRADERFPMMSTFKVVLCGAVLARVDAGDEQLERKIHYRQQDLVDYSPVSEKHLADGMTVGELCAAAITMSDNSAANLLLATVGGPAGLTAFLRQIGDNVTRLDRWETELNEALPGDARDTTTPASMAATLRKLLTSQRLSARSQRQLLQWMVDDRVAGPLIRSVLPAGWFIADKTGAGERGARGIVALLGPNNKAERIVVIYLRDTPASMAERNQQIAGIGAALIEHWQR

Staphylococcus aureus [9] = test: In vitro minimum inhibitory concentration required to produce antibacterial activity against Staphylococcus aureus 887MSSA; assay type: functional; in short: as §3
Citrobacter freundii = test: In vitro minimum inhibitory concentration required to produce antibacterial activity against Citrobacter freundii 902; assay type: functional; in short: as §3
[10] = target: Beta-lactamase (Bacillus licheniformis) (UniProt P00808); test: Rate of hydrolysis in 0.1 M sodium phosphate buffer at pH=7.0 by Beta lactamase (Bacillus licheniformis 749/C); in short: as §2
Sequence of Beta-lactamase (Bacillus licheniformis) (P00808 whole entry): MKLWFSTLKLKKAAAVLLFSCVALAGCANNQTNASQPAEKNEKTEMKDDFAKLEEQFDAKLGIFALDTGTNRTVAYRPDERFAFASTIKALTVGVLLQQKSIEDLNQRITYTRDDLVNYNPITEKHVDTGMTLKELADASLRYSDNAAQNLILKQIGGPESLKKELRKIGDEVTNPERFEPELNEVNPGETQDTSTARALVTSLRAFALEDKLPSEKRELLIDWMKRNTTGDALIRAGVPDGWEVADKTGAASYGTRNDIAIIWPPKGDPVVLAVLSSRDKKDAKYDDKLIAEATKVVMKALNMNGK

Pseudomonas aeruginosa [11] = test: (§4) In vitro minimum inhibitory concentration required to produce antibacterial activity against Pseudomonas aeruginosa ATCC 27853; assay type: functional; in short: as §3
Streptococcus pneumoniae [12] = test: Minimum inhibitory concentration for antibacterial activity against Streptococcus pneumoniae Q19 (pen s); assay type: functional; in short: as §3
Escherichia coli [13] = test: In vitro minimum inhibitory concentration required to produce antibacterial activity against Escherichia coli 25922; assay type: functional; in short: as §3
[14] = target: Beta-lactamase TEM (Escherichia coli) (UniProt P62593); test: Rate of hydrolysis in 0.1 M sodium phosphate buffer at pH=7.0 by Beta lactamase (TEM-4); in short: as §2
Enterobacter cloacae = test: In vitro minimum inhibitory concentration required to produce antibacterial activity against Enterobacter cloacae 908SSI; assay type: functional; in short: as §3
[15] = target: T1, Beta-lactamase SHV-1 (Escherichia coli); test: Rate of hydrolysis in 0.1 M sodium phosphate buffer at pH=7.0 by Beta lactamase (SHV-2); in short: as §2
[16] = target: Beta-lactamase (Proteus vulgaris) (UniProt P52664); test: Rate of hydrolysis in 0.1 M sodium phosphate buffer at pH=7.0 by Beta lactamase (Proteus vulgaris 1028)
Sequence of Beta-lactamase (Proteus vulgaris) (P52664 whole entry, looked up): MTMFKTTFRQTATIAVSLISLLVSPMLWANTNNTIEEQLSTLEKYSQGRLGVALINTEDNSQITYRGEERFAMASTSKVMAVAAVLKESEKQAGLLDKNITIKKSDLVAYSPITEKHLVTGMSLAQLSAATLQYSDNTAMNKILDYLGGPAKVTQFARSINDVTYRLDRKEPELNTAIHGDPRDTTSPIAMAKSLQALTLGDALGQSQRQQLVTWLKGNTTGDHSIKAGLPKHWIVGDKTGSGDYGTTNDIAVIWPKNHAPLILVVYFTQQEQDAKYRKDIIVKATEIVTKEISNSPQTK

Enterococcus faecalis = test: In vitro minimum inhibitory concentration required to produce antibacterial activity against Enterococcus faecalis ATCC 29212; assay type: functional; in short: as §3
Streptococcus pneumoniae [17] = test: In vitro minimum inhibitory concentration required to produce antibacterial activity against Streptococcus pneumoniae 1/37(pen r); assay type: functional; in short: as §3
Pseudomonas aeruginosa [18] = test: as §4; assay type: functional; remark: listed apart in the source
In short: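 Two-fold agar dilution on Mueller-Hinton agar. Overnight broth cultures diluted in fresh broth, inoculum 10⁴ CFU/spot applied by inoculating apparatus to plates with graded drug concentrations. Plates incubated 18 h at 37 °C. MIC taken as lowest concentration completely inhibiting growth.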

[19] = target: Beta-lactamase (Bacillus licheniformis) (UniProt P00808); test: Rate of hydrolysis in 0.1 M sodium phosphate buffer at pH=7.0 by Beta lactamase (B.l icheniformis 749/C); in short: as §2

SMILES | IC50 (Streptococcus pneumoniae [1]) | IC50 (Streptococcus pneumoniae [2]) | IC50 [3] | IC50 (Enterococcus durans) | IC50 (Streptococcus pneumoniae [4]) | IC50 (Escherichia coli [5]) | Activity (M min-1 (M of enzyme)-1) [6] | MIC (Staphylococcus aureus [7]) | MIC (Staphylococcus aureus [9]) | MIC (Citrobacter freundii) | MIC (Streptococcus pneumoniae [12]) | MIC (Escherichia coli [13]) | Activity (M min-1 (M of enzyme)-1) [14] | MIC (Enterobacter cloacae) | Activity (M min-1 (M of enzyme)-1) [15] | MIC (Enterococcus faecalis) | MIC (Streptococcus pneumoniae [17]) | MIC (Pseudomonas aeruginosa [18]) | other results
C[C@@H](O)[C@H]1C(=O)N2C(C(=O)O)=C(SCCNC=N)C[C@H]12 [IMIPENEM ANHYDROUS] | 0.5 µM | 5.3 µM | > 1000 µM | > 1000 µM | 0.5 µM | 0.01 µM | – | – | – | – | – | – | – | – | – | – | – | – | –
Nc1nc(/C(=N/O)C(=O)N[C@@H]2C(=O)N3C(C(=O)O)=C(/C=C4\CCN(CC(F)(F)F)C4=O)CS[C@H]23)cs1 [RO 25-6833] | 0.3 µM | 0.87 µM | 25 µM | 8 µM | 0.36 µM | 30 µM | 14 | 8 µg/mL (≈ 14.6 µM) | 1 µg/mL (≈ 1.83 µM) | 0.25 µg/mL (≈ 0.457 µM) | 0.06 µg/mL (≈ 0.11 µM) | ≤ 0.06 µg/mL | 305 | 0.5 µg/mL (≈ 0.915 µM) | 1580 | 1 µg/mL (≈ 1.83 µM) | 1 µg/mL (≈ 1.83 µM) | – | Activity (M min-1 (M of enzyme)-1) [8]: 1390; Activity (M min-1 (M of enzyme)-1) [10]: 906; MIC (Pseudomonas aeruginosa [11]): 16 µg/mL (≈ 29.3 µM); Activity (M min-1 (M of enzyme)-1) [16]: 461
CC(C)(O/N=C(\C(=O)N[C@@H]1C(=O)N2C(C(=O)[O-])=C(C[n+]3ccccc3)CS[C@H]12)c1csc(N)n1)C(=O)O [CEFTAZIDIME] | – | – | – | – | – | – | – | > 32 µg/mL | 8 µg/mL (≈ 14.6 µM) | 0.5 µg/mL (≈ 0.915 µM) | 0.25 µg/mL (≈ 0.457 µM) | 0.25 µg/mL (≈ 0.457 µM) | – | 1 µg/mL (≈ 1.83 µM) | – | > 32 µg/mL | 16 µg/mL (≈ 29.3 µM) | 1 µg/mL (≈ 1.83 µM) | –
CO/N=C(\C(=O)N[C@@H]1C(=O)N2C(C(=O)O)=C(CSc3nc(=O)c(O)nn3C)CS[C@H]12)c1csc(N)n1 [CEFTRIAXONE] | 0.5 µM | 5.5 µM | 960 µM | > 500 µM | 2.5 µM | 0.29 µM | 79 | > 32 µg/mL | 4 µg/mL (≈ 7.21 µM) | 0.25 µg/mL (≈ 0.451 µM) | ≤ 0.06 µg/mL | ≤ 0.06 µg/mL | 643 | 0.5 µg/mL (≈ 0.902 µM) | 2310 | > 32 µg/mL | 2 µg/mL (≈ 3.61 µM) | 16 µg/mL (≈ 28.9 µM) | Activity (M min-1 (M of enzyme)-1) ([8]; Proteus vulgaris): 3340; Activity (M min-1 (M of enzyme)-1) [19]: 1890
